# Screening data as filed in PubChem.
# SKKanGAS inh – inhibitors of SKKanGAS S. pyogenes growth in kanamycin (SK-promoter or general growth effect); BacTiter-Glo, 6 h; inhibition, % at 7.5 µM; 300,000 compounds, 1.3% hits;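 active means mean replicate score, as percent of positive control median, at least 50; inconclusive means mean below 50 but one replicate at or above 50; inactive means mean and every replicate below 50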;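 further: strain carries kanamycin resistance gene driven by streptokinase promoter and grows in 40 µg/ml kanamycin; loss of luminescence reflects streptokinase promoter inhibition or plain growth inhibition; 0% = median of DMSO wells and 100% = positive control at its reference dose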
# Calb FLC – affects C. albicans growth with fluconazole; AID 1979; C. albicans CaCi-2 (fluconazole-resistant clinical isolate) + fluconazole, Alamar Blue growth, 48 h; 300,000 compounds, 0.57% hits; growth inhibition, % (no concentration beside the values);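 active means growth inhibition above about 58% in most replicates, limit read from the data, passing the limit was not always enough; inconclusive means exactly half the replicates above a set limit; inactive means most replicates below a set limit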;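 further: all wells also contain fluconazole at 8 µg/ml as a sub-toxic cotreatment; 0% = median of DMSO wells and 100% = median of geldanamycin control wells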
# Beta cell apopt – beta cell apoptosis inhibition; INS-1E cytokine-induced death, ATP luminescence, 48 h; percent of positive-control rescue, neutral wells zero; 300,000 compounds, 0.8% hits; AID 435005; protection from apoptosis, % (concentration not given with the values);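 active means Every replicate reaches about 75%, or at least half do and their mean reaches it too, limit read from the data; inconclusive means At least half of replicates reach the limit but their mean does not; inactive means Under half of replicates reach the limit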;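 further: 0% = cytokine-treated negative control wells and 100% = positive control rescue; higher means more ATP so stronger rescue from cytokine killing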
# CSC inhib – cancer stem cell inhibition. cancer stem cell-like cells viability, luminescence. inhibition, % at 7.5 µM. 300,000 compounds, 1.1% hits; in the data active means inhibition above about 75%; inconclusive means no clear call, values can overlap the other calls; tested in HMLE shEcad cells
# T cruzi inh – blocks replication of Trypanosoma cruzi. T. cruzi beta-gal in NIH3T3, luminescence, 90 h. inhibition, % (test concentration not listed). 300,000 compounds, 1.4% hits. AID 1885;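 active means mean inhibition across valid replicates above about 55%, limit read from the data; inconclusive means mean below that limit but half or more replicates reach it; inactive means mean below it, under half of replicates reach it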;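 further: signal also drops with host cell toxicity which is not excluded here; 0% = plate median of DMSO wells and 100% = zero luminescence signal; higher percent means less beta-gal luminescence so fewer parasites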
#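 Test system: β-gal T. cruzi (Tulahuen C4) inside NIH/3T3 cells / Quantity: 5,000 cells/well / Measured by: luminescence from GalScreen with 0.05% NP40, read after 60 min / Medium: DMEM plus 2% FBS / Measure: parasite load inhibition, % / Reagent: Tulahuen C4 trypomastigotes, 5000/well / Schedule: co-culture of at least 90 h after 3 h attachment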
# Mdm2 MdmX PPI – inhibitors of human Mdm2/MdmX interaction; O15151+Q00987; SaOS-2 split-luciferase Mdm2/MdmX complementation, luminescence; inhibition, % at 8 µM; 330,000 compounds, 3% hits;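 active means inhibition of at least 50% at 8 µM in the primary screen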
# Numbers without * were called inactive; ? = inconclusive; · = no result given. Shown are actives, neighbours in structure and some others; about 5.7% of the full set was active somewhere.
SMILES,SKKanGAS inh,Calb FLC,Beta cell apopt,CSC inhib,T cruzi inh,Mdm2 MdmX PPI
O=Cc1cn(CC(=O)N2CCc3ccccc32)c2ccccc12,-2,-3,-1,-4,-7,2
CCOc1ccc2nc(N3C(=O)/C(=C/c4ccccc4)NC3=S)sc2c1,100*,92*,15,·,1,-43
Cc1cc(=O)[nH]c(SCC(=O)Nc2ccc(F)cc2)c1C#N,23,21,-1,-11,-5,11
O=C(CSc1nnnn1-c1ccccc1)Nc1ccc(N2CCOCC2)c(Cl)c1,-7,8,-3,9,10,7
CCn1c2ccccc2c2cc(NC(=O)COc3ccc(OC)cc3)ccc21,-2,3,4,-2,11,6
CCOc1cc(C(=O)NCc2ccccc2)ccc1OCC(=O)N1CCOCC1,3,98*,2,·,-1,2
Cc1cc(C)cc(-n2cccc2/C=C2/C(=N)N3C(=NC2=O)SN=C3S(C)(=O)=O)c1,71*,9,2,72,-12,21
CCN(CCCC(=O)c1ccc(F)cc1)CCc1ccccc1,-1,-121,·,7,58*,15
C=CCSc1nc2ccccc2n1C(=O)/C=C/c1ccc(OC)c(OC)c1,-3,3,68,5,-9,·
CC(=O)c1c(C)oc2ccc(N(C(C)=O)S(=O)(=O)c3ccc(Br)cc3)cc12,7,21,39,1,1,45
COC(=O)C1=C(C)N(Cc2ccccc2)C(=NCc2ccco2)N[C@H]1c1cccc(F)c1,·,·,-3,·,·,42
COc1cccc(/C=N/NC(=O)N/N=C/c2cccc(OC)c2O)c1O,3,14,7,15,4,25
Cc1nc2c(-c3ccccc3)c[nH]n2c(=O)c1Cc1ccccc1,71*,-4,39,13,62*,49
COc1ccc(C(=O)/C=C/C(=O)N(Cc2ccccc2)C(C(=O)NC2CCCCC2)c2ccncc2)c(O)c1 (configuration not stated),-3,18,11,0,-1,22
COc1ccc(N2CCN(C(=O)C3CCCN(S(=O)(=O)c4ccc(C)cc4)C3)CC2)cc1 (configuration not stated),0,8,11,38,-8,4
Cc1cc(NC(=O)c2cc(-c3ccncc3)nc3ccccc23)ccc1Br,·,·,11,86*,·,44
O=C(Nc1ncc(Cc2ccccc2)s1)c1cccs1,66*,10,-4,50,4,-104
Cc1ccccc1N1C(=O)CN(Cc2sccc2C)C1=S,1,5,-5,10,-4,25
CC(C)(CN1CCN(C(c2ccccc2)c2ccccc2)CC1)NS(=O)(=O)c1ccccc1,-1,-1,15,98*,62*,6
C#CCN(C(=O)c1cc(COc2cccc(C(F)(F)F)c2)on1)C1CCCCC1,26,-1,104*,62,21,1
CCOC(=O)CSc1nc2sc(C)c(C)c2c(=O)[nH]1,4,-2,1,·,1,20
CC(OC(=O)c1ccc2c(c1)S(=O)(=O)c1ccccc1C2=O)C(N)=O (configuration not stated),3,-1,-8,-17,-29,9
CN1c2ccccc2N(C)C1(C)c1cccc2ccccc12,-4,13,12,4,58*,15
COc1ccc(OC)c(CCNC(=O)C(=O)Nc2ccc3nc4n(c(=O)c3c2)CCCCC4)c1,57*,1,8,·,21,-4
Cc1nc(NC(=O)c2ccccc2)sc1-c1csc(NCCc2ccccc2)n1,29,6,11,9,69*,10
SMILES,SKKanGAS inh,Calb FLC,Beta cell apopt,CSC inhib,T cruzi inh,Mdm2 MdmX PPI
Cc1ccc([N+](=O)[O-])cc1NC(=O)CSc1nnc(C)n1CC1CCCO1 (configuration not stated),2,-9,5,·,4,6
Cc1nc2c3ccccc3n(Cc3ccccc3F)c2s1,38,57,-16,28,4,4
COc1ccccc1NC(=O)c1cc(OC)c(OC)cc1[N+](=O)[O-],-9,23,-1,0,-1,2
Cc1ccc(O)c(C(=O)CC(=O)c2ccc(C(C)(C)C)cc2)c1,95*,-2,3,10,-6,19
O=C(NCCCCc1ccccc1)c1cccc([N+](=O)[O-])c1,2,-24,5,-6,21,7
C/C=C/c1ccc(OCCCCN2CCN(CC)CC2)c(OC)c1,-18,-11,0,-12,17,31
Cc1cc(C)c(C#N)c(SCC(=O)C(C)(C)C)n1,1,18,·,·,72*,2
Cc1ccc(/C=C2/Sc3ccccc3N(CC(=O)NCC3CCCO3)C2=O)cc1 (configuration not stated),4,-4,0,-5,4,-2
Cc1ccccc1/C=N/Nc1nc2ccccc2[nH]1,68*,6,·,-26,32,-1
Cc1ccc2oc(=O)c3cnn(CC(=O)NC4CCN(Cc5ccccc5)CC4)c3c2c1,1,-3,2,-6,57*,-5
COc1ccc(N2C(=O)C(C)(C)C2c2c(O)ccc3ccccc23)cc1 (configuration not stated),16,52,2,17,5,3
CC(/C=C/c1ccccc1)=N/NC(=O)c1cccc(Br)c1,87*,-19,15,39,2,45
N=c1n(CCO)c2ccccc2n1Cc1ccccc1Cl,1,-13,3,11,-1,26
COc1cccc(Nc2nc(N)nc(CCl)n2)c1,-3,-3,-11,-1,69*,50
CCOC(=O)c1c(-c2ccccc2)c2cc(OC)ccc2n1CCCN(C)C,-4,-3,3,4,59*,47
COc1ccc2nccc(C(N)=O)c2c1,1,4,-5,-4,-3,15
N#CCCN(Cc1ccccc1)C(=O)Nc1ccc(F)cc1,-8,1,-10,-11,-4,11
CC(=O)NCCc1csc(-c2ccccc2)n1,1,3,0,-5,-8,25
Cc1ccc(CNC(=O)CCC2CCCN(Cc3cc4ccccc4o3)C2)o1 (configuration not stated),1,-5,2,5,56*,-1
Cc1nn(Cc2ccc(C(=O)Nc3ccc(C(=O)OC(C)C)cc3)o2)c(C)c1Cl,17,14,11,-6,55*,24
COc1ccc(C2CC(c3ccccc3)=NN2C(=O)COC(=O)c2cccc(S(=O)(=O)N3CCOCC3)c2)cc1 (configuration not stated),15,8,13,-2,72*,2
O=c1[nH]c(=O)c2cc([N+](=O)[O-])cc([N+](=O)[O-])c2[nH]1,4,8,-11,-7,72*,12
